Source: ChEMBL document CHEMBL2176931, “Plakilactones from the marine sponge Plakinastrella mamillaris. Discovery of a new class of marine ligands of peroxisome proliferator-activated receptor γ” (J Med Chem, 2012)
Calls of active or inactive are those of the source. The rule behind the calls is not given here.

How the values were obtained:
[1] = target: T1, Peroxisome proliferator-activated receptor delta (Homo sapiens) (UniProt Q03181); experiment: Transactivation of GAL4-fused PPARbeta ligand binding domain transfected in human HepG2 cells at 10 uM after 18 hrs by luciferase reporter gene assay; type: cell-based
T1 sequence (whole entry): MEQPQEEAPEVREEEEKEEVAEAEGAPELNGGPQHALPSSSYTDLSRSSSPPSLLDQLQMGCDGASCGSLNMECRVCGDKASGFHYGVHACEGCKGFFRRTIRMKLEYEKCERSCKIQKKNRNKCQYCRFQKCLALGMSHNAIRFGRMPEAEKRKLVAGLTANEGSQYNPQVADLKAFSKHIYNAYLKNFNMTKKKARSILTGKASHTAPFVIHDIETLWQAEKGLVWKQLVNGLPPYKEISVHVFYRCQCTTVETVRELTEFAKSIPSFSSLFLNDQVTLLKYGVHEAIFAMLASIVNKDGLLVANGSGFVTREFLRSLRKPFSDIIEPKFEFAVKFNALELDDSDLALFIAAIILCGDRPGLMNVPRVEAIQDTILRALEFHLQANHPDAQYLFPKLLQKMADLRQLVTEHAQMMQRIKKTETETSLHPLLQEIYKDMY

[2] = target: T2, Peroxisome proliferator-activated receptor alpha (Homo sapiens) (UniProt Q07869); experiment: Transactivation of GAL4-fused PPARalpha ligand binding domain transfected in human HepG2 cells at 10 uM after 18 hrs by luciferase reporter gene assay; type: cell-based
T2 sequence (whole entry): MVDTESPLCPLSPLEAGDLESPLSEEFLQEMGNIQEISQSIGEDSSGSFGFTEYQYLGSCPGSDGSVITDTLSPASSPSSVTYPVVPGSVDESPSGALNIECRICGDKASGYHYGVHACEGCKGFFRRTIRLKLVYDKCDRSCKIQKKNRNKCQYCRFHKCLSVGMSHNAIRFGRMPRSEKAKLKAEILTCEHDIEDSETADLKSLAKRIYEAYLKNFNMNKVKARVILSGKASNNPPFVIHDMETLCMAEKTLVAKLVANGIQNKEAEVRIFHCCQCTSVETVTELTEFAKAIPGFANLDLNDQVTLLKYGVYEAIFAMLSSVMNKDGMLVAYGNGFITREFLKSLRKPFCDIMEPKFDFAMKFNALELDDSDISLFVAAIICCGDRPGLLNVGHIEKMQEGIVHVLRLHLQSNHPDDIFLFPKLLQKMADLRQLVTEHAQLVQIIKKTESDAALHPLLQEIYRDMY

[3] = target: T3, Peroxisome proliferator-activated receptor gamma (Homo sapiens) (UniProt P37231); experiment: Antagonist activity at GAL4-fused PPARgamma ligand binding domain transfected in human HepG2 cells assessed as decrease in rosiglitazone-induced transactivation at 50 uM after 18 hrs by luciferase reporter gene assay; type: cell-based
T3 sequence (whole entry): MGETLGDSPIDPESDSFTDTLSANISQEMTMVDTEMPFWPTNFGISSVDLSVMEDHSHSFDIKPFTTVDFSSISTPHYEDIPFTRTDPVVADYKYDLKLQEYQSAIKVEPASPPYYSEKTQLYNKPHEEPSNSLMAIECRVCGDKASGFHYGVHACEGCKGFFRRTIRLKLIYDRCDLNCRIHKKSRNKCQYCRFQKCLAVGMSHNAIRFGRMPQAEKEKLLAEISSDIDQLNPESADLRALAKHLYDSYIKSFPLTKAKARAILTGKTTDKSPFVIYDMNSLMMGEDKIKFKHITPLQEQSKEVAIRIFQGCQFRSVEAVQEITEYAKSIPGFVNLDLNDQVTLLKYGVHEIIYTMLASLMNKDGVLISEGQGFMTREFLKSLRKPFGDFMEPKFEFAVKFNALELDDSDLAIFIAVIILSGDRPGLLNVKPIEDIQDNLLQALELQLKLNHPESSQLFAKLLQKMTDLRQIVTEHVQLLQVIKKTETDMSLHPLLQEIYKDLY

[4] = target: T3, Peroxisome proliferator-activated receptor gamma (Homo sapiens); experiment: Transactivation of GAL4-fused PPARgamma ligand binding domain transfected in human HepG2 cells at 10 uM after 18 hrs by luciferase reporter gene assay; type: cell-based
[5] = target: T3, Peroxisome proliferator-activated receptor gamma (Homo sapiens); experiment: Covalent binding affinity to N-terminal His6-tagged PPARgamma ligand binding domain (195 to 477 amino acid residues) at 20 uM after 60 to 180 mins by RP-LC-MS analysis
How it was run: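 PPARγ-LBD (1 μM) incubated with compound (20 μM) in PBS pH 7.5 at 37 °C for 60 and 180 min; aliquots analysed by RP-LC-MS on C4 column, 20–70% aqueous acetonitrile gradient with 0.05% TFA/1% formic acid over 25 min, spectra m/z 1500–3000.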

[6] = target: T3, Peroxisome proliferator-activated receptor gamma (Homo sapiens); experiment: Transactivation of PPARgamma in human HepG2 cells assessed as induction of SCD1 mRNA expression at 10 uM after 18 hrs by RT-PCR analysis relative to untreated control; type: cell-based
How it was run: (§1)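 Serum-starved HepG2 cells (E-MEM, 10% FBS at maintenance, 37 °C) treated 18 h with 10 μM compound; total RNA by TRIzol, DNase I, random-primed RT; SYBR Green qPCR, 40 cycles; normalized to GAPDH, relative to untreated cells set to 1; triplicate, experiment repeated twice.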

[7] = target: T3, Peroxisome proliferator-activated receptor gamma (Homo sapiens); experiment: Covalent binding affinity to N-terminal His6-tagged PPARgamma ligand binding domain (195 to 477 amino acid residues) by MALDI-MS and MALDI-MS/MS method
How it was run: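 Protein–ligand adduct digested with trypsin (E:S 1:100, 1 h, 37 °C), desalted on C18 ZIP-TIP, analysed by MALDI-MS in reflectron positive mode with α-cyano-4-hydroxycinnamic acid matrix, m/z 700–5000; peptide numbering per full-length PPARγ.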

[8] = target: T4, Peroxisome proliferator-activated receptor gamma (Homo sapiens, UniProt P37231); experiment: (§2) Transactivation of GAL4-fused PPARgamma ligand binding domain transfected in human HepG2 cells by luciferase reporter gene assay; type: cell-based
T4 sequence (P37231 whole entry): T3 sequence (whole entry)
How it was run: (§3)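 GAL4–PPARγ LBD luciferase transactivation in HepG2 cells; concentration–response at 1, 10 and 50 μM (rosiglitazone 10, 100, 500 nM); luciferase measured in cell extracts; relative EC50 estimated from curves; mean ± SE of three experiments.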

[9] = target: T3, Peroxisome proliferator-activated receptor gamma (Homo sapiens); experiment: as §2; type: cell-based; how it was run: as §3
[10] = target: T3, Peroxisome proliferator-activated receptor gamma (Homo sapiens); experiment: Transactivation of PPARgamma in human HepG2 cells assessed as induction of CD36 mRNA expression at 10 uM after 18 hrs by RT-PCR analysis relative to untreated control; type: cell-based; how it was run: as §1
[11] = target: T3, Peroxisome proliferator-activated receptor gamma (Homo sapiens); experiment: Transactivation of PPARgamma in human HepG2 cells assessed as induction of PEPCK mRNA expression at 10 uM after 18 hrs by RT-PCR analysis relative to untreated control; type: cell-based; how it was run: as §1
[12] = target: T3, Peroxisome proliferator-activated receptor gamma (Homo sapiens); experiment: Transactivation of PPARgamma in human THP1 cells assessed as decrease in LPS-induced MCP1 mRNA expression at 10 uM preincubated for 3 hrs prior to LPS challenge measured after 18 hrs by RT-PCR analysis relative to untreated control; type: cell-based; conditions: THP-1
How it was run: (§4)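 Serum-starved THP-1 cells pretreated 3 h with 10 μM compound (rosiglitazone 100 nM reference), then LPS 1 μg/mL for 18 h; total RNA SYBR Green real-time PCR, GAPDH-normalized, expressed relative to untreated cells set to 1; triplicate, repeated twice.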

[13] = target: T3, Peroxisome proliferator-activated receptor gamma (Homo sapiens); experiment: Transactivation of PPARgamma in human THP1 cells assessed as decrease in LPS-induced IL6 mRNA expression at 10 uM preincubated for 3 hrs prior to LPS challenge measured after 18 hrs by RT-PCR analysis relative to untreated control; type: cell-based; conditions: THP-1; how it was run: as §4

SMILES | Activity [1] | Activity [2] | Activity [4] | further results
CCCC[C@H](CC)C[C@]1(CC)C=C(CC)/C(=C/C(=O)OC)O1 | inactive | inactive |  | Activity [3]: Active
CCC1=C[C@@](CC)(C/C(=C/[C@@H](O)CC)CC)OC1=O | inactive | inactive |  | 
CCC1=C[C@@](CC)(C/C(=C\[C@H](O)CC)CC)OC1=O | inactive | inactive |  | 
CCC1=C[C@@](CC)(C[C@@H](CC)CCC(C)=O)O/C1=C\C(=O)OC |  |  | inactive | Activity [5]: inactive
CCC1=C[C@@](CC)(C[C@H](/C=C/[C@@H](C)O)CC)OC1=O | inactive | inactive |  | 
CCC1=C[C@@](CC)(C/C(=C/[C@@H](O)CC)CC)O/C1=C\C(=O)OC | inactive | inactive |  | 
CCC1=C[C@@](CC)(C[C@H](/C=C/C(C)=O)CC)O/C1=C\C(=O)OC | inactive | inactive | Active | Activity [6]: Active; Activity [5]: Active; Activity [7]: Active; EC50 [8]: 5 µM; Activity [9]: Dose-dependent effect; Activity [10]: inactive; Activity [11]: Active
CCC1=C[C@@](CC)(C[C@H](/C=C/[C@H](C)O)CC)O/C1=C\C(=O)OC | inactive | inactive | Active | Activity [6]: Active; Activity [12]: Active; EC50 [8]: 10 µM; Activity [9]: Dose-dependent effect; Activity [10]: Active; Activity [13]: Active; Activity [11]: Active
CCC1=C[C@@](CC)(C[C@H](/C=C/C(C)=O)CC)OC1=O | inactive | inactive | Active | Activity [6]: Active; Activity [5]: Active; EC50 [8]: 2 µM; Activity [9]: Dose-dependent effect; Activity [10]: Active; Activity [11]: inactive
CC/C=C/[C@H](CC)C[C@]1(CC)C=C(CC)C(=O)O1 | inactive | inactive |  | 
CC/C=C/[C@H](CC)C[C@]1(CC)C=C(CC)/C(=C/C(=O)OC)O1 | inactive | inactive |  | Activity [3]: Active
CCCC[C@H](CC)C[C@]1(CC)C=C(CC)C(=O)O1 | inactive | inactive |  | 
CCC1=C[C@@](CC)(C/C(=C\[C@@H](O)CC)CC)OC1=O | inactive | inactive |  | 
CCC1=C[C@@](CC)(C[C@@H](CC)CCC(C)=O)OC1=O |  |  | inactive | Activity [5]: inactive
CC[C@@H]1C[C@@]2(CC)O/C(=C\C(=O)OC)[C@@]3(CC)OO[C@H]([C@@H](C)O)[C@@H]1[C@@H]23 | inactive | inactive |  | 
